# Measured values from ChEMBL document CHEMBL1141308, “The ansacarbamitocins: polar ansamitocin derivatives” (J Nat Prod, 2007).
# Active and inactive are the calls of the source. The calls are words filed in the database; no cut-off is given here.
# Legend:
# Septoria = assay: Antifungal activity against Septoria tritici at 25 ug/mL; format: functional
# Method in brief: (§1)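 In vitro antifungal screening assay against the named Septoria species, testing purified compounds at a single concentration of 25 µg/mL.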
# [1] = Antifungal activity against Septoria nodorum at 25 ug/mL; format: functional; method in brief: as §1
SMILES,Activity (Septoria),Activity [1]
CNC(=O)O[C@H]1CC(=O)N([C@H]2O[C@@H](CO)[C@H](OC(N)=O)[C@@H](O)[C@@H]2O)c2cc(cc(O)c2Cl)C/C(C)=C/C=C/[C@@H](OC)[C@@]2(O)C[C@H](OC(=O)N2)[C@@H](C)[C@H]2O[C@@]12C,inactive,inactive
CNC(=O)O[C@H]1CC(=O)N([C@H]2O[C@@H](CO)[C@H](O)[C@@H](O)[C@@H]2O)c2cc(cc(O)c2Cl)C/C(C)=C/C=C/[C@@H](OC)[C@@]2(O)C[C@H](OC(=O)N2)[C@@H](C)[C@H]2O[C@@]12C,inactive,inactive
CNC(=O)O[C@H]1CC(=O)N([C@H]2O[C@@H](COC(C)=O)[C@H](OC(N)=O)[C@@H](O)[C@@H]2O)c2cc(cc(O)c2Cl)C/C(C)=C/C=C/[C@@H](OC)[C@@]2(O)C[C@H](OC(=O)N2)[C@@H](C)[C@H]2O[C@@]12C,inactive,inactive
CNC(=O)O[C@H]1CC(=O)N([C@H]2O[C@@H](COC(C)=O)[C@H](OC(N)=O)[C@@H](OC)[C@@H]2O)c2cc(cc(O)c2Cl)C/C(C)=C/C=C/[C@@H](OC)[C@@]2(O)C[C@H](OC(=O)N2)[C@@H](C)[C@H]2O[C@@]12C,inactive,inactive
CNC(=O)O[C@H]1CC(=O)N([C@H]2O[C@@H](CO)[C@H](OC(N)=O)[C@@H](OC)[C@@H]2O)c2cc(cc(O)c2Cl)C/C(C)=C/C=C/[C@@H](OC)[C@@]2(O)C[C@H](OC(=O)N2)[C@@H](C)[C@H]2O[C@@]12C,inactive,inactive
CNC(=O)O[C@H]1CC(=O)N([C@H]2O[C@@H](COC(C)=O)[C@H](OC(N)=O)[C@@H](O)[C@@H]2O)c2cc(cc(O)c2Cl)C/C(C)=C/C=C/[C@@H](OC)[C@@]2(O)C[C@H](OC(=O)N2)[C@@H](C)/C=C/1C,inactive,inactive
CNC(=O)O[C@H]1CC(=O)N([C@H]2O[C@@H](COC(C)=O)[C@H](OC(N)=O)[C@@H](OC)[C@@H]2O)c2cc(cc(O)c2Cl)C/C(C)=C/C=C/[C@@H](OC)[C@@]2(O)C[C@H](OC(=O)N2)[C@@H](C)/C=C/1C,inactive,inactive
CNC(=O)O[C@H]1CC(=O)N([C@H]2O[C@@H](CO)[C@H](O)[C@@H](OC)[C@@H]2O)c2cc(cc(O)c2Cl)C/C(C)=C/C=C/[C@@H](OC)[C@@]2(O)C[C@H](OC(=O)N2)[C@@H](C)[C@H]2O[C@@]12C,inactive,inactive
